Source: ChEMBL document CHEMBL2331122, “Cytotoxic polyketide derivatives from the South China Sea sponge Plakortis simplex” (J Nat Prod, 2013)
pIC50: −log10 of the molar value. Structures can show the parent of a compound that is named as a salt.

Tests used:
HeLa = experiment: Cytotoxicity against human HeLa cells after 72 hrs by MTT assay; type: functional, cell-based
Summary of the method: (§1)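 Human tumour cells plated 24 h ahead, then exposed continuously to a range of compound concentrations for 72 h. Viability read by MTT. Adriamycin served as positive control. IC50 is the concentration giving 50% inhibition of control growth. Three independent experiments, each in triplicate.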

Bel-7402 = experiment: Cytotoxicity against human Bel7402 cells after 72 hrs by MTT assay; type: functional, cell-based; settings: Bel-7402, 72 h; summary of the method: as §1
K562 = experiment: Cytotoxicity against human K562 cells after 72 hrs by MTT assay; type: functional, cell-based; settings: K562, 72 h
Summary of the method: (§2)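 Human tumour cells plated 24 h ahead, then exposed continuously to a range of compound concentrations for 72 h. Viability read by MTT. Adriamycin served as positive control. Three independent experiments, each in triplicate.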

A549 = experiment: Cytotoxicity against human A549 cells after 72 hrs by MTT assay; type: functional, cell-based; settings: A549, 72 h; summary of the method: as §2
[1] = target: Hepatocyte growth factor receptor (Homo sapiens) (UniProt P08581); experiment: Inhibition of c-Met (unknown origin) at 10 uM after 60 mins by ELISA relative to control
Hepatocyte growth factor receptor (Homo sapiens), sequence (P08581 whole entry): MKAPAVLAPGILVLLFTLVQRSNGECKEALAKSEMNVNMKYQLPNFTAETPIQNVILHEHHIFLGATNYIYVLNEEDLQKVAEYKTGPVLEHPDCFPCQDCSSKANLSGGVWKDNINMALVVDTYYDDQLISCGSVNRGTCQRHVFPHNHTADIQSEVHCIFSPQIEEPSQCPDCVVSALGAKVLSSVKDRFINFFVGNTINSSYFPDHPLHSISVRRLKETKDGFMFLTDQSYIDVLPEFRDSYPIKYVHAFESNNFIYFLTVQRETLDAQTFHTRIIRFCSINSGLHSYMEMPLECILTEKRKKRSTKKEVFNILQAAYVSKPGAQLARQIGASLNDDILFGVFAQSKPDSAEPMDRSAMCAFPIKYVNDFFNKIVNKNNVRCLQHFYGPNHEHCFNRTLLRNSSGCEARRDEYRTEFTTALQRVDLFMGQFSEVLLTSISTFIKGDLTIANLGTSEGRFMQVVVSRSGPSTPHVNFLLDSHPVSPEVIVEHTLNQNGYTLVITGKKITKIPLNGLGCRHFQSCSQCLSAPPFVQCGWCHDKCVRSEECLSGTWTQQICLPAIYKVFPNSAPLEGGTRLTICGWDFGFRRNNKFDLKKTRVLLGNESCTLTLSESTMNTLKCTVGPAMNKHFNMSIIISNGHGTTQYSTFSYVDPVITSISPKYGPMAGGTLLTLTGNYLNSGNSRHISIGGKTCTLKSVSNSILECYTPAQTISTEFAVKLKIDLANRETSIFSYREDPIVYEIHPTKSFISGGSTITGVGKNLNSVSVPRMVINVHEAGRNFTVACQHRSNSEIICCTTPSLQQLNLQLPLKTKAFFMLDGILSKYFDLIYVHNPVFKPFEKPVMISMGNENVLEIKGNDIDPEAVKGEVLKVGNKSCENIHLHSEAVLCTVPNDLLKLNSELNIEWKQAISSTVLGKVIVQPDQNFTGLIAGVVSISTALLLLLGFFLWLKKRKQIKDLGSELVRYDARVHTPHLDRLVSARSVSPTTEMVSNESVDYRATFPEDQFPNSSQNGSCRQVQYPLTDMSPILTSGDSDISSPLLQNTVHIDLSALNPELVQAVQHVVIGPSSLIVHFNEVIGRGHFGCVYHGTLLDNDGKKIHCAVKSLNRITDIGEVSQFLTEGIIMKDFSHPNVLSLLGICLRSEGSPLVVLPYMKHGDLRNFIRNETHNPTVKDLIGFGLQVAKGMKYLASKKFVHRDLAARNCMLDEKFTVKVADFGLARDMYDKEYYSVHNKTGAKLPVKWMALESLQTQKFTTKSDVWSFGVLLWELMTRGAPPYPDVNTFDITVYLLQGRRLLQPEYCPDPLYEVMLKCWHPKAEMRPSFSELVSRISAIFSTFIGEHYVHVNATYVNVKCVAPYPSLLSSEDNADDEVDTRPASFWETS
Summary of the method: (§3)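 ELISA tyrosine kinase assay. Compounds added in DMSO (1% v/v), which was also the negative control; SU11274 (1 μM) was the positive control. Reaction run 60 min at 37 °C. pTyr detected by PY99 plus HRP anti-mouse IgG (30 min, 37 °C), developed with OPD/H2O2, read at 490 nm. Percent inhibition calculated.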

[2] = target: Hepatocyte growth factor receptor (Homo sapiens) (UniProt P08581); experiment: Inhibition of c-Met (unknown origin) at 1 uM after 60 mins by ELISA relative to control; summary of the method: as §3

inhibition [1] [%]	inhibition [2] [%]	SMILES	pIC50 (HeLa)	pIC50 (Bel-7402)	pIC50 (K562)	pIC50 (A549)
–	–	COc1cccc2c1C(=O)c1c(O)c3c(c(O)c1C2=O)C[C@@](O)(C(=O)CO)C[C@@H]3O[C@H]1C[C@H](N)[C@H](O)[C@H](C)O1 [DOXORUBICIN HYDROCHLORIDE]	6.22	–	–	–
–	–	CCCCC(CC)CC(O)(/C=C(/CC)[C@@H](O)CC(=O)OC)CC (some centres not stated) [WOODYLIDE B]	4.80	< 4.00	4.70	4.63
–	–	CCCCC(CC)C[C@]1(CC)O[C@H]1[C@]1(CC)C=CC(=O)O1 (some centres not stated) [PLAKORTOXIDE B]	< 4.30	< 4.00	< 4.00	< 4.00
–	–	CCCCC(C)C[C@]1(CC)O[C@H]1[C@]1(CC)C=CC(=O)O1 (some centres not stated) [PLAKORTOXIDE A]	4.50	< 4.00	< 4.30	< 4.00
–	–	CCCC[C@H](CC)C[C@]1(CC)C=C(CC)/C(=C/C(=O)OC)O1	5.38	< 4.00	5.28	< 4.00
–	–	CCCCC(C)Cc1cc(CC)c(CC(=O)O)o1 (configuration not stated) [PLAKORSIN D]	< 4.00	< 4.00	< 4.00	< 4.00
57.4	34.3	CC/C=C/[C@H]1C[C@](O)(CC)[C@@H]([C@]2(CC)OC(=O)C[C@@H]2O)[C@@H]1C [SIMPLEXTONE C]	4.54	< 4.00	4.71	4.39
–	–	CCCCC(C)CC(O)(/C=C(/CC)[C@@H](O)CC(=O)OC)CC (some centres not stated) [WOODYLIDE A]	4.81	< 4.00	4.62	4.53
–	–	CCCCC(C)C/C(=C\[C@@]1(CC)OC(=O)C[C@@H]1O)CC (some centres not stated) [SIMPLEXOLIDE B]	5.33	< 4.00	5.66	< 4.00
–	–	CC/C=C/[C@H](CC)C[C@]1(CC)C=C(CC)/C(=C/C(=O)OC)O1	5.59	< 4.00	6.10	< 4.00
–	–	CCCCC(C)C/C(=C/[C@@]1(CC)OC(=O)C[C@@H]1O)CC (some centres not stated) [SIMPLEXOLIDE E]	4.51	< 4.00	4.31	< 4.00
–	–	CCC[C@@H]1[C@@H](C)C[C@](O)(CC)[C@H]1[C@]1(CC)OC(=O)C[C@@H]1O [SIMPLEXTONE D]	< 4.30	< 4.00	< 4.00	< 4.00
